From publication PMC11290325 (Chemical Science, 2024) come the findings set out here.

The target in experiment [1] is hKeap1 (Homo sapiens, UniProt Q14145). As to the kind of experiment: BLI binding to hKeap1. The settings on record: Hk2 and Hk3 tested up to 100 μM. For orientation: In BLI a coated tip is dipped into the sample, and binding shifts an interference pattern.
The target in experiment [2] is NEK7 (Homo sapiens, UniProt Q8TDX7). As to the kind of experiment: BLI binding to NEK7.
The subject of experiment [3] is M13 phages. The experiment is described as follows: Phage infectivity. More on the design: species or system M13 bacteriophage. The note with it: PBS pH 7.4, 20 min, room temperature. The method in brief:
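M13 phages displaying an N-terminal KGGSC pIII peptide with a factor Xa site were grown in E. coli TG1 and PEG-purified. They were then TCEP-reduced, factor Xa-digested and blocked with CBT (0.5 mM). After CBT removal and buffer exchange, they were treated with OPA at 100, 300 or 500 µM in PBS pH 7.4 for 20 min at room temperature. Titers (cfu) were measured after each stage by infecting TG1.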

In experiment [4] the target is T1, PTP1B (Homo sapiens, UniProt P18031).
T1 sequence (P18031 1-435): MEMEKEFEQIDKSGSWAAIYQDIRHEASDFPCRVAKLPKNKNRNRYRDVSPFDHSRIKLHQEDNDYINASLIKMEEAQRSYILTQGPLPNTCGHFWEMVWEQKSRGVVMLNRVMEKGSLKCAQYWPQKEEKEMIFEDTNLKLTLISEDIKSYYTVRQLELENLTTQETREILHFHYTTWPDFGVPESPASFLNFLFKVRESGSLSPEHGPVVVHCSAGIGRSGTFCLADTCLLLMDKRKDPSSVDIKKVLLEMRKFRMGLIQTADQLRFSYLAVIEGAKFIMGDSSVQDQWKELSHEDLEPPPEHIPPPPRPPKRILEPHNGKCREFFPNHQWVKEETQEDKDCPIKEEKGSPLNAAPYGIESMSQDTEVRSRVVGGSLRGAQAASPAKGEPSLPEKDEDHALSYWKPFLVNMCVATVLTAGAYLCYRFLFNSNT
As to the kind of experiment: Bio-Layer Interferometry. The class given is binding. The method in brief:
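Bio-layer interferometry […]. Wavelength shift and kinetic parameters were recorded. Kd was obtained by curve fitting. Cyclic peptides were made by OPA treatment of purified SPPS linear precursors.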

Experiment [5] addresses T1, PTP1B. The experiment is described as follows: in vitro enzyme inhibition of PTP1B. The class given is biochemical.

Where a SMILES comes first, the peptide text is derived from it.

Sequence of hKeap1 (Q14145 whole entry): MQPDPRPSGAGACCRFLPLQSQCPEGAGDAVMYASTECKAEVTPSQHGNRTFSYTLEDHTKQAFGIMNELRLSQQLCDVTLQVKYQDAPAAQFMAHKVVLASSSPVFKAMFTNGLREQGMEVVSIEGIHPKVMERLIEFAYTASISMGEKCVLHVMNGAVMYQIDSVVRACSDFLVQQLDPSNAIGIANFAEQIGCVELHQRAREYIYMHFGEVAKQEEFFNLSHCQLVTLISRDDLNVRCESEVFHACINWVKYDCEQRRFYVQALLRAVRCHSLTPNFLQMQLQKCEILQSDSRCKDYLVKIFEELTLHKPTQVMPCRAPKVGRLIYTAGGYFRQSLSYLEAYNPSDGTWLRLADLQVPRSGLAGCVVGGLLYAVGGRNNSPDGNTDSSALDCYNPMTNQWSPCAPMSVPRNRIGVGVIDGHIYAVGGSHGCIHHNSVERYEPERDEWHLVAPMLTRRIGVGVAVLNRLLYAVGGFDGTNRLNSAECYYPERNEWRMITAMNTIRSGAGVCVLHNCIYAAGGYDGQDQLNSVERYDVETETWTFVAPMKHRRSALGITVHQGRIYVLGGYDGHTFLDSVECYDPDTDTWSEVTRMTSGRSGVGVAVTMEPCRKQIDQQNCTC
Sequence of NEK7 (Q8TDX7 whole entry): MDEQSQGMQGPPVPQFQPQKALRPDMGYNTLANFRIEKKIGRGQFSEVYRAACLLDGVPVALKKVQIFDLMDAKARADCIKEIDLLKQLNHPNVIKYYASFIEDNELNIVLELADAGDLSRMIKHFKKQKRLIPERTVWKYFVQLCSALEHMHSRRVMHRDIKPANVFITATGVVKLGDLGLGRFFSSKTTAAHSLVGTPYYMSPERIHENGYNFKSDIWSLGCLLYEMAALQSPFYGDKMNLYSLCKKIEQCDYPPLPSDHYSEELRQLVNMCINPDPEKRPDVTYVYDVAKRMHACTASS

`CC(=O)N[C@H]1CCCCn2cc3ccccc3c2SC[C@@H](C(N)=O)NC(=O)[C@H](CCC(=O)O)NC(=O)CNC(=O)[C@H]([C@@H](C)O)NC(=O)[C@H](CC(=O)O)NC(=O)[C@@H]2CCCN2C(=O)[C@H](CC(=O)O)NC(=O)[C@H](CC(C)C)NC1=O` [Hk2] (HELM PEPTIDE1{[ac].[O=C([C@H](CCCCn1cc2ccccc2c1[*:3])N[*:1])[*:2]].L.D.P.D.T.G.E.C.[am]}$PEPTIDE1,PEPTIDE1,2:R3-10:R3$$$V2.0): the “binding to hKeap1 (in words)” value in experiment [1] was “did not exhibit significant affinity”.
Consider `CC(=O)N[C@H]1CCCCn2cc3ccccc3c2SC[C@@H](C(N)=O)NC(=O)CNC(=O)[C@H](CCC(=O)O)NC(=O)CNC(=O)[C@H]([C@@H](C)O)NC(=O)[C@H](C)NC(=O)[C@H]([C@@H](C)O)NC(=O)[C@H](CCC(N)=O)NC1=O` [Hk3] (HELM PEPTIDE1{[ac].[O=C([C@H](CCCCn1cc2ccccc2c1[*:3])N[*:1])[*:2]].Q.T.A.T.G.E.G.C.[am]}$PEPTIDE1,PEPTIDE1,2:R3-10:R3$$$V2.0), for which, in experiment [1], the “binding to hKeap1 (in words)” value is given as “did not exhibit significant affinity”.
With `CC[C@H](C)[C@@H]1NC(=O)[C@H](CC(C)C)NC(=O)[C@@H]2CCCN2C(=O)[C@H](Cc2ccccc2)NC(=O)[C@H](CC(C)C)NC(=O)[C@H](CC(C)C)NC(=O)[C@@H](NC(C)=O)CCCCn2cc3ccccc3c2SC[C@@H](C(N)=O)NC(=O)[C@H](CC(N)=O)NC1=O` [N3] (HELM PEPTIDE1{[ac].[O=C([C@H](CCCCn1cc2ccccc2c1[*:3])N[*:1])[*:2]].L.L.F.P.L.I.N.C.[am]}$PEPTIDE1,PEPTIDE1,2:R3-10:R3$$$V2.0), the “binding to NEK7 (in words)” value in experiment [2] is reported as “low binding capacity”.
`O=Cc1ccccc1C=O` [OPA, ortho-phthalaldehyde]: the “impact on M13 phages in cfus” value in experiment [3] (OPA concentration below 300 μM) is “no significant impact”. Further, the “reduction in infectivity compared to untreated phage supernatant” value in experiment [3] (OPA surpassing the 500 μM threshold) was “over 20 fold”.
With Ac-KLFLHWARC-NH2 [M2_SS], the “binding to PTP1B (in words)” value in experiment [4] (BLI) is “unable to bind”.
Turning to Ac-KQTATGRGC-NH2 [Hk1_SS], in experiment [1], the “binding to hKeap1 (in words)” value is listed as “no interaction”.
On to Ac-KTFLHWRYC-NH2 [M1_SS], for which the Kd in experiment [4] came out at 9.2 ± 0.9 µM. Besides, the “reduction in affinity compared to its cyclic counterpart” value in experiment [4] (BLI, linear precursor vs cyclic M1_OPA) is recorded as “four-fold”. This molecule also gave an IC50 in experiment [5] of 54.8 ± 4.21 µM.

In general, Kd refers to the concentration at which binding is half-saturated. Read a low Kd as tighter binding. As a reminder, the IC50 is the concentration needed to halve the response being measured. A low value points to higher potency.
